Assay results published in ChEMBL document CHEMBL1287655, “Structure-activity relationship studies of acridones as potential antipsoriatic agents. 2. Synthesis and antiproliferative activity of 10-substituted hydroxy-10H-acridin-9-ones against human keratinocyte growth” (Eur J Med Chem, 2010).

What was measured:
HaCaT [1] = experiment: Antiproliferative activity against human HaCaT cells assessed as dispersed cells after 48 hrs by phase-contrast microscopic analysis; format: functional, cell-based
Outline: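 HaCaT keratinocytes (non-transformed human line) treated for 48 h, then dispersed cells counted by phase-contrast microscopy. Inhibition = (1 − test/control) × 100, from means of test (N = 3) versus control (N = 6–8). Significance by Student's t-test (P < 0.05). IC50 obtained by nonlinear regression.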

[2] = tested on: Radical scavenging activity; experiment: Antioxidant activity assessed as DPPH free radical scavenging activity; format: functional
Outline: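 Cell-free DPPH radical interaction: compound effect on DPPH absorbance read at 520 nm. Percent interaction = (1 − test absorbance/control absorbance) × 100, from mean of N = 3 versus control N = 8. EC50 is the concentration giving 50% decrease in DPPH absorbance. NDGA and α-tocopherol served as positive controls.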

HaCaT [3] = experiment: Cytotoxicity against human HaCaT cells assessed as LDH release at 2 uM after 4 hrs by UV method; format: functional
Outline: (§1)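 HaCaT cells exposed to test compound for 4 h at 37 °C. Extracellular LDH activity measured by UV method with pyruvate and NADH and reported in mU/mL (N = 3, SD < 10%). Vehicle control was 0.2% DMSO in culture medium. Brij 35 with ultrasound served as positive control. Significance versus vehicle at P < 0.05.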

HaCaT [4] = experiment: Cytotoxicity against human HaCaT cells assessed as LDH release at 2 uM after 4 hrs by UV method relative to control; format: functional; outline: as §1

Structure (SMILES): Cn1c2ccccc2c(=O)c2ccccc21
- IC50 (HaCaT [1]): 38.9 µM

Structure (SMILES): O=c1c2ccccc2n(CCc2ccccc2)c2cccc(O)c12
- IC50 (HaCaT [1]): 41.5 µM

Structure (SMILES): Cc1cccc2c1c(=O)c1c(O)cc(O)cc1n2C
- IC50 (HaCaT [1]): > 50 µM

Structure (SMILES): CCCn1c2ccccc2c(=O)c2c(O)cc(O)cc21
- IC50 (HaCaT [1]): > 50 µM

Structure (SMILES): COc1ccc(CCn2c3ccccc3c(=O)c3c(O)cccc32)cc1OC
- EC50 [2]: > 500 µM
- IC50 (HaCaT [1]): 7 µM

Structure (SMILES): COc1cc2c(c3c1c(=O)c1ccccc1n3C)C=CC(C)(C)O2 [ACRONINE]
- EC50 [2]: > 500 µM
- Activity (HaCaT [3]): 70.4 mU/ml
- IC50 (HaCaT [1]): 3.2 µM

Structure (SMILES): O=C1c2c(O)cccc2Cc2cccc(O)c21 [ANTHRALIN]
- EC50 [2]: 16.7 µM
- Activity (HaCaT [4]): 122.8 mU/ml

Structure (SMILES): O=c1c2ccccc2[nH]c2cc(O)cc(O)c12
- EC50 [2]: > 500 µM

Structure (SMILES): O=c1c2ccccc2n(CCc2ccc(O)cc2)c2cccc(O)c12
- EC50 [2]: > 500 µM
- IC50 (HaCaT [1]): 20.1 µM

Structure (SMILES): O=c1c2ccccc2n(Cc2ccccc2)c2cccc(OCc3ccccc3)c12
- EC50 [2]: > 500 µM
- Activity (HaCaT [3]): 72.1 mU/ml
- IC50 (HaCaT [1]): 7.5 µM

Structure (SMILES): O=c1c2ccccc2[nH]c2cccc(O)c12
- EC50 [2]: > 500 µM
- IC50 (HaCaT [1]): > 50 µM

Structure (SMILES): O=c1c2ccccc2n(Cc2ccccc2)c2cc(OCc3ccccc3)cc(O)c12
- IC50 (HaCaT [1]): > 50 µM

Structure (SMILES): O=c1c2ccccc2n(Cc2ccccc2)c2ccc(Cc3ccccc3)c(O)c12
- IC50 (HaCaT [1]): 13 µM

Structure (SMILES): O=c1c2ccccc2n(Cc2ccccc2)c2ccccc12
- IC50 (HaCaT [1]): > 50 µM

Structure (SMILES): Cn1c2ccccc2c(=O)c2c(O)cc(O)cc21
- EC50 [2]: > 500 µM
- Activity (HaCaT [3]): 74.3 mU/ml
- IC50 (HaCaT [1]): 0.6 µM

Structure (SMILES): CCn1c2ccccc2c(=O)c2c(O)cc(O)cc21
- IC50 (HaCaT [1]): > 50 µM

Structure (SMILES): O=c1c2ccccc2n(CCCc2ccccc2)c2cccc(O)c12
- IC50 (HaCaT [1]): > 50 µM

Structure (SMILES): Cn1c2ccccc2c(=O)c2c(O)cccc21
- IC50 (HaCaT [1]): > 50 µM

Structure (SMILES): CCn1c2ccccc2c(=O)c2c(O)cccc21
- IC50 (HaCaT [1]): > 50 µM

Structure (SMILES): O=c1c2ccccc2n(Cc2ccccc2)c2cc(O)cc(O)c12
- EC50 [2]: > 500 µM
- Activity (HaCaT [3]): 76.8 mU/ml
- IC50 (HaCaT [1]): 3.7 µM

Structure (SMILES): O=c1c2ccccc2n(CCCCc2ccccc2)c2cccc(O)c12
- IC50 (HaCaT [1]): > 50 µM

Structure (SMILES): COc1ccc(CCn2c3ccccc3c(=O)c3c(O)cccc32)cc1
- EC50 [2]: > 500 µM
- Activity (HaCaT [3]): 74.6 mU/ml
- IC50 (HaCaT [1]): 6.3 µM

Structure (SMILES): CCCn1c2ccccc2c(=O)c2c(O)cccc21
- IC50 (HaCaT [1]): > 50 µM

Structure (SMILES): O=c1c2ccccc2n(Cc2ccc([N+](=O)[O-])cc2)c2cccc(O)c12
- EC50 [2]: > 500 µM
- Activity (HaCaT [4]): 86.7 mU/ml
- IC50 (HaCaT [1]): 1.8 µM

Structure (SMILES): O=c1c2ccccc2n(CCCc2ccccc2)c2cc(O)cc(O)c12
- IC50 (HaCaT [1]): 40.5 µM

Structure (SMILES): O=c1c2ccccc2[nH]c2ccccc12 [ACRIDONE]
- IC50 (HaCaT [1]): > 50 µM

Structure (SMILES): COc1cccc2c1c(=O)c1ccccc1n2C
- IC50 (HaCaT [1]): > 50 µM

Structure (SMILES): CCOc1cc(O)c2c(=O)c3ccccc3n(CC)c2c1
- IC50 (HaCaT [1]): > 50 µM

Structure (SMILES): CC(=O)CC(=O)n1c2ccccc2c(=O)c2ccccc21
- IC50 (HaCaT [1]): 27.8 µM

Structure (SMILES): CC(=O)CC(=O)n1c2ccccc2c(=O)c2c(O)cccc21
- EC50 [2]: > 500 µM
- Activity (HaCaT [3]): 74 mU/ml
- IC50 (HaCaT [1]): 3.3 µM

Structure (SMILES): COc1ccc(Cn2c3ccccc3c(=O)c3ccccc32)cc1OC
- EC50 [2]: > 500 µM
- IC50 (HaCaT [1]): > 50 µM

Structure (SMILES): COc1cc(CCn2c3ccccc3c(=O)c3c(O)cccc32)cc(OC)c1OC
- IC50 (HaCaT [1]): 45.5 µM

Structure (SMILES): O=c1c2ccccc2n(Cc2ccccc2)c2cccc(O)c12
- EC50 [2]: > 500 µM
- Activity (HaCaT [3]): 74.9 mU/ml
- IC50 (HaCaT [1]): 2.5 µM

Structure (SMILES): COc1cc(O)c2c(=O)c3ccccc3n(C)c2c1
- IC50 (HaCaT [1]): > 50 µM
